From ChEMBL document CHEMBL1158763, “Cytotoxic arylnaphthalene lignans from a Vietnamese acanthaceae, Justicia patentiflora” (J Nat Prod, 2005)
Calls of active or inactive are those of the source. No cut-off for these calls is given here.

How the values were obtained:
KB = assay: Cytotoxicity against human KB cells; format: functional, cell-based
HCT-116 [1] = assay: Cytotoxicity against human HCT116 cells; format: functional, cell-based
MCF7 [2] = assay: Cytotoxicity against doxorubicin-sensitive human MCF7 cells; format: functional, cell-based
MCF7 [3] = assay: Cytotoxicity against doxorubicin-resistant human MCF7 cells; format: functional, cell-based
Procedure, shortened: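 Doxorubicin-resistant MCF-7 line derived by prolonged doxorubicin treatment of MCF-7 cells; cytotoxicity assay run per a previously published procedure.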

Mus musculus = assay: Toxicity in mouse P388 cells implanted in CDF1 mouse assessed as induction of death at 5 mg/kg, ip administered 1 day following implantation; format: organism-based; set-up: dose 5 mg/kg, route intraperitoneal; settings: in vivo, 24 h
Procedure, shortened: (§1)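 10^6 P388 (or P388/F 11782) murine leukemia cells implanted i.v. into CDF1 mice on day zero; single i.p. dose (2.5 or 5 mg/kg) given the day after implantation. Mice weighed twice weekly during treatment, weekly thereafter. Antitumor activity judged by increase in lifespan: ILS (%) = T/C − 100, T/C = median survival treated/control × 100.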

MCF7 [4] = assay: Cell cycle arrest in human MCF7 cells assessed as accumulation at G0/G1 phase at 10 nM after 48 hrs; format: functional, cell-based
HCT-116 [5] = assay: Cell cycle arrest in human HCT116 cells assessed as accumulation at S phase at 10 nM after 48 hrs by flow cytometry; format: functional
P388 = assay: Antitumor activity against mouse P388 cells implanted in CDF1 mouse assessed as reduction in body weight at 2.5 mg/kg, ip administered 1 day following implantation; format: functional, organism-based; set-up: dose 2.5 mg/kg; procedure, shortened: as §1
HCT-116 [6] = assay: Cell cycle arrest in human HCT116 cells assessed as accumulation at G0/G1 phase at 10 nM after 48 hrs by flow cytometry; format: functional
HCT-116 [7] = assay: Cell cycle arrest in human HCT116 cells assessed as accumulation at G2/M phase at 10 nM after 48 hrs by flow cytometry; format: functional

| SMILES | IC50 (KB) [nM] | IC50 (HCT-116 [1]) [nM] | IC50 (MCF7 [2]) [nM] | IC50 (MCF7 [3]) [nM] | Activity (Mus musculus) | Activity (MCF7 [4]) | Activity (HCT-116 [5]) [%] | Activity (P388) | Activity (HCT-116 [6]) [%] | Activity (HCT-116 [7]) [%] |
| --- | --- | --- | --- | --- | --- | --- | --- | --- | --- | --- |
| COc1cc2c(O[C@H]3O[C@@H](C)[C@@H](OC(C)=O)[C@@H](OC(C)=O)[C@@H]3OC(C)=O)c3c(c(-c4ccc5c(c4)OCO5)c2cc1OC)C(=O)OC3 | 20 | 35 | 45 |  |  |  |  |  |  |  |
| COc1cc2c(O[C@@H]3O[C@H](CO[C@@H]4OC[C@H](OC(C)=O)[C@H](OC(C)=O)[C@H]4OC(C)=O)[C@H](OC(C)=O)[C@H](OC(C)=O)[C@H]3OC(C)=O)c3c(c(-c4ccc5c(c4)OCO5)c2cc1OC)C(=O)OC3 | 180 | 260 | 80 | 8000 |  |  |  |  |  |  |
| COc1cc2c(O[C@@H]3O[C@H](C)[C@@H](OC(C)=O)[C@H](OC(C)=O)[C@H]3OC(C)=O)c3c(c(-c4ccc5c(c4)OCO5)c2cc1OC)C(=O)OC3 | 14 | 16 | 2 | 65 |  |  |  |  |  |  |
| COc1cc2c(O[C@@H]3O[C@H](CO[C@@H]4OC[C@H](O)[C@H](O)[C@H]4O)[C@H](OC(C)=O)[C@H](OC(C)=O)[C@H]3O)c3c(c(-c4ccc5c(c4)OCO5)c2cc1OC)C(=O)OC3 [4'-O-ACETYLMANANTHOSIDE B] | 500 | 1200 | 260 | 2200 |  |  |  |  |  |  |
| COc1cc2c(O[C@H]3O[C@@H](C)[C@@H](OC(C)=O)[C@@H](O)[C@@H]3O)c3c(c(-c4ccc5c(c4)OCO5)c2cc1OC)C(=O)OC3 [4'-O-ACETYLPATENTIFLORIN B] | 24 | 30 | 12 | 100 |  |  |  |  |  |  |
| CC(=O)O[C@@]12CO[C@@H]1C[C@H](O)[C@@]1(C)C(=O)[C@H](O)C3=C(C)[C@@H](OC(=O)[C@H](O)[C@@H](NC(=O)OC(C)(C)C)c4ccccc4)C[C@@](O)([C@@H](OC(=O)c4ccccc4)[C@H]21)C3(C)C [DOCETAXEL] | 2 | 4 | 20 |  |  |  |  |  |  |  |
| COc1cc(OC)c2c(-c3ccc4c(c3)OCO4)c3c(c(OC)c2c1O)COC3=O [JUSTICINOL] | 300 |  | 360 |  |  |  |  |  |  |  |
| O=C(CC(CO)C(=O)c1ccc2c(c1)OCO2)c1ccc2c(c1)OCO2 (stereo not drawn) [JUSTIFLORINOL] | > 10000 |  |  |  |  |  |  |  |  |  |
| COc1cc2c(O[C@@H]3O[C@H](C)[C@@H](O)[C@H](O)[C@H]3O)c3c(c(-c4ccc5c(c4)OCO5)c2cc1OC)C(=O)OC3 [PATENTIFLORIN A] | 4 | 12 | 3 | 40 | Toxic | Active | 43.4 | inactive | 41.9 | 13.5 |
| COc1cc2c(O[C@H]3O[C@@H](C)[C@@H](O)[C@@H](O)[C@@H]3O)c3c(c(-c4ccc5c(c4)OCO5)c2cc1OC)C(=O)OC3 [PATENTIFLORIN B] | 6 | 250 | 300 |  |  |  |  |  |  |  |
